Source: ChEMBL document CHEMBL3407460, “Synthesis of novel thiazole-based 8,9-dihydro-7H-pyrimido[4,5-b][1,4]diazepines as potential antitumor and antifungal agents” (2015)

Experiments:
Type in all cases: functional
[1] = Antitumor activity against human SF539 cells after 48 hrs by Sulforhodamine B assay; settings: SF-539, 48 h
Outline: (§1)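 NCI 60-cell-line screen. Secondary five-dose test at 100, 10, 1.0, 0.1 and 0.01 µM with continuous drug exposure for 48 h. Cell growth was estimated by sulforhodamine B protein staining. […] LC50 was also reported.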

[2] = test system: K562; assay: Antitumor activity against human K562 cells after 48 hrs by Sulforhodamine B assay; settings: K562, 48 h; outline: as §1
[3] = test system: DU-145; assay: Antitumor activity against human DU145 cells after 48 hrs by Sulforhodamine B assay; settings: DU-145, 48 h; outline: as §1
[4] = Antitumor activity against human OVCAR8 cells after 48 hrs by Sulforhodamine B assay; settings: OVCAR-8, 48 h; outline: as §1
[5] = test system: KM12; assay: Antitumor activity against human KM12 cells after 48 hrs by Sulforhodamine B assay; settings: KM12, 48 h; outline: as §1
[6] = Antitumor activity against human OVCAR5 cells after 48 hrs by Sulforhodamine B assay; settings: OVCAR-5, 48 h; outline: as §1
[7] = Antitumor activity against human BT549 cells after 48 hrs by Sulforhodamine B assay; settings: BT-549, 48 h; outline: as §1
[8] = Antitumor activity against human NCI-ADR-RES cells after 48 hrs by Sulforhodamine B assay; outline: as §1
[9] = test system: MDA-MB-231; assay: Antitumor activity against human MDA-MB-231 cells after 48 hrs by Sulforhodamine B assay; settings: MDA-MB-231, 48 h; outline: as §1
[10] = test system: SK-MEL-5; assay: Antitumor activity against human SK-MEL-5 cells after 48 hrs by Sulforhodamine B assay; settings: SK-MEL-5, 48 h; outline: as §1
[11] = test system: HOP-62; assay: Antitumor activity against human HOP62 cells after 48 hrs by Sulforhodamine B assay; settings: HOP-62, 48 h; outline: as §1
[12] = test system: IGROV-1; assay: Antitumor activity against human IGROV1 cells after 48 hrs by Sulforhodamine B assay; settings: IGROV-1, 48 h; outline: as §1
[13] = Antitumor activity against human HCT15 cells after 48 hrs by Sulforhodamine B assay; settings: HCT-15, 48 h; outline: as §1
[14] = test system: MCF7; assay: Antitumor activity against human MCF7 cells after 48 hrs by Sulforhodamine B assay; settings: MCF7, 48 h; outline: as §1
[15] = test system: SW-620; assay: Antitumor activity against human SW620 cells after 48 hrs by Sulforhodamine B assay; settings: SW-620, 48 h; outline: as §1
[16] = test system: NCI-H23; assay: Antitumor activity against human NCI-H23 cells after 48 hrs by Sulforhodamine B assay; settings: NCI-H23, 48 h; outline: as §1
[17] = Antitumor activity against human SF295 cells after 48 hrs by Sulforhodamine B assay; settings: SF-295, 48 h; outline: as §1
[18] = test system: SR; assay: Antitumor activity against human SR cells after 48 hrs by Sulforhodamine B assay; outline: as §1
[19] = test system: MDA-MB-435; assay: Antitumor activity against human MDA-MB-435 cells after 48 hrs by Sulforhodamine B assay; settings: MDA-MB-435, 48 h; outline: as §1
[20] = test system: NCI-H226; assay: Antitumor activity against human NCI-H226 cells after 48 hrs by Sulforhodamine B assay; settings: NCI-H226, 48 h; outline: as §1
[21] = test system: M14; assay: Antitumor activity against human M14 cells after 48 hrs by Sulforhodamine B assay; settings: M14, 48 h; outline: as §1
[22] = test system: NCI-H460; assay: Antitumor activity against human NCI-H460 cells after 48 hrs by Sulforhodamine B assay; settings: NCI-H460, 48 h; outline: as §1
[23] = test system: SF-268; assay: Antitumor activity against human SF268 cells after 48 hrs by Sulforhodamine B assay; settings: SF-268, 48 h; outline: as §1
[24] = Antitumor activity against human OVCAR3 cells after 48 hrs by Sulforhodamine B assay; settings: OVCAR-3, 48 h; outline: as §1
[25] = Antitumor activity against human MOLT4 cells after 48 hrs by Sulforhodamine B assay; settings: MOLT-4, 48 h; outline: as §1
[26] = test system: SNB-75; assay: Antitumor activity against human SNB75 cells after 48 hrs by Sulforhodamine B assay; settings: SNB-75, 48 h; outline: as §1
[27] = test system: SK-MEL-2; assay: Antitumor activity against human SK-MEL-2 cells after 48 hrs by Sulforhodamine B assay; settings: SK-MEL-2, 48 h; outline: as §1
[28] = test system: Malme-3M; assay: Antitumor activity against human MALME-3M cells after 48 hrs by Sulforhodamine B assay; outline: as §1
[29] = Antitumor activity against human SKOV3 cells after 48 hrs by Sulforhodamine B assay; settings: SK-OV-3, 48 h; outline: as §1
[30] = test system: A549; assay: Antitumor activity against human A549 cells after 48 hrs by Sulforhodamine B assay; settings: A549, 48 h; outline: as §1
[31] = test system: SK-MEL-28; assay: Antitumor activity against human SK-MEL-28 cells after 48 hrs by Sulforhodamine B assay; settings: SK-MEL-28, 48 h; outline: as §1
[32] = Antitumor activity against human HCT116 cells after 48 hrs by Sulforhodamine B assay; settings: HCT-116, 48 h; outline: as §1
[33] = Antitumor activity against human RPMI8226 cells after 48 hrs by Sulforhodamine B assay; settings: RPMI-8226, 48 h; outline: as §1
[34] = test system: T47D; assay: Antitumor activity against human T47D cells after 48 hrs by Sulforhodamine B assay; outline: as §1
[35] = Antitumor activity against human UACC62 cells after 48 hrs by Sulforhodamine B assay; settings: UACC-62, 48 h; outline: as §1
[36] = Antitumor activity against human LOXIMVI cells after 48 hrs by Sulforhodamine B assay; settings: LOX IMVI; outline: as §1
[37] = Antitumor activity against human COLO205 cells after 48 hrs by Sulforhodamine B assay; settings: COLO 205, 48 h; outline: as §1
[38] = test system: MDA-MB-468; assay: Antitumor activity against human MDA-MB-468 cells after 48 hrs by Sulforhodamine B assay; settings: MDA-MB-468, 48 h; outline: as §1
[39] = Antitumor activity against human Hs 578T cells after 48 hrs by Sulforhodamine B assay; outline: as §1
[40] = read-out: LC50 (the source's name)

## Nc1ncnc2c1N=C(c1ccc3c(c1)OCO3)CC(c1sc(Cl)nc1Cl)N2 (stereo not drawn)
[1]
  GI50: 2.22 µM
[1]; [40]
  CC50: 33.6 µM
[2]
  GI50: 0.54 µM
[2]; [40]
  CC50: > 100 µM
[3]
  GI50: 8.45 µM
[3]; [40]
  CC50: > 100 µM
[4]
  GI50: 4.86 µM
  LC50 (concentration killing 50% of cells): > 100 µM
[5]
  GI50: 3.93 µM
[5]; [40]
  CC50: 73.6 µM
[6]
  GI50: 6.03 µM
  LC50: > 100 µM
[7]
  GI50: 3.79 µM
[7]; [40]
  CC50: 53.9 µM
[8]
  GI50: 3.55 µM
[8]; [40]
  CC50: > 100 µM
[9]
  GI50: 5.81 µM
  LC50 (concentration killing 50% of cells): 55.7 µM
[10]
  GI50: 3.43 µM
[10]; [40]
  CC50: 40.8 µM
[11]
  GI50: 5.32 µM
  LC50 (concentration giving 50% net cell kill): 62.6 µM
[12]
  GI50: 10.4 µM
[12]; [40]
  CC50: > 100 µM
[13]
  GI50: 1.07 µM
[13]; [40]
  CC50: > 100 µM
[14]
  GI50: 2.81 µM
[14]; [40]
  CC50: > 100 µM
[15]
  GI50: 2.98 µM
[15]; [40]
  CC50: > 100 µM
[16]
  GI50: 8.87 µM
  LC50: > 100 µM
[17]
  GI50: 2.21 µM
[17]; [40]
  CC50: 39.8 µM
[18]
  GI50: 1.9 µM
[18]; [40]
  CC50: > 100 µM
[19]
  GI50: 0.35 µM
[19]; [40]
  CC50: 48.4 µM
[20]
  GI50: 17.7 µM
[20]; [40]
  CC50: > 100 µM
[21]
  GI50: 2.01 µM
[21]; [40]
  CC50: 44.6 µM
[22]
  GI50: 3.99 µM
  LC50: > 100 µM
[23]
  GI50: 9.84 µM
[23]; [40]
  CC50: 92.2 µM
[24]
  GI50: 3.94 µM
[24]; [40]
  CC50: 66.8 µM
[25]
  GI50: 5.91 µM
  LC50: > 100 µM
[26]
  GI50: 1.39 µM
  LC50 (concentration killing 50% of cells): 61.4 µM
[27]
  GI50: 5.19 µM
  LC50: 48.6 µM
[28]
  GI50: 14.3 µM
[28]; [40]
  CC50: 59.2 µM
[29]
  GI50: 2.78 µM
[29]; [40]
  CC50: > 100 µM
[30]
  GI50: 6.47 µM
[30]; [40]
  CC50: > 100 µM
[31]
  GI50: 7.63 µM
  LC50: 91.6 µM
[32]
  GI50: 3.42 µM
[32]; [40]
  CC50: 44.5 µM
[33]
  GI50: 4.66 µM
  LC50 (concentration causing 50% net cell kill): > 100 µM
[34]
  GI50: 5.36 µM
[34]; [40]
  CC50: > 100 µM
[35]
  GI50: 2.17 µM
  LC50: 63.9 µM
[36]
  GI50: 7.02 µM
[36]; [40]
  CC50: 75.6 µM
[37]
  GI50: 3.48 µM
[37]; [40]
  CC50: 45.6 µM
[38]
  GI50: 1.65 µM
  LC50: > 100 µM
[39]
  GI50: 2.35 µM
[39]; [40]
  CC50: > 100 µM
